# Reference: PMC10998571 (Proceedings of the National Academy of Sciences of the …, 2024)
# No end group written: not given here.
# Experiments:
# TNFR1 [1] = target: T1, TNFR1 (Homo sapiens, UniProt P19438); details: 37 (ZAF); ref 55 (Pep4-19); cited from earlier work
# T1 sequence (P19438 30-242) 1: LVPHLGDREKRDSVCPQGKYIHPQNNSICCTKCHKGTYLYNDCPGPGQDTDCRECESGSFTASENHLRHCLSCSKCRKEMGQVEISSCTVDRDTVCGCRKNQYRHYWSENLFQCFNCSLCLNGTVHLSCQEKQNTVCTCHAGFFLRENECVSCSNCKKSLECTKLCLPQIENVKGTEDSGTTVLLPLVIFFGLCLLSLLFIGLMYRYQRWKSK
# T1 sequence (P19438 30-242) 2: T1 sequence (P19438 30-242) 1
# TNFR1 PLAD = test: PLAD FRET biosensor; assay type: cell-based; details: HEK293 cells, 24 h; FKC 50 µM, ZAF 100 µM or co-treatment; N = 4
# Procedure, shortened: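 PLAD FRET biosensor made by transient Lipofectamine 3000 transfection of HEK293 cells with donor-only or donor/acceptor FRET pair DNAs. Cells moved to 96-well plates at 15,000 cells/well and treated with PBS (negative control), test compound and/or zafirlukast for 24 h before fluorescence intensity readout.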
# NF-κB activation = details: cited from earlier work
# IL-23 receptor = details: without affecting ligand binding; cited from earlier work
# [2] = tested on: IL-1β induced NF-κB activation in HEK293 cells; test: IL-1β induced NF-κB activation; assay type: cell-based, human; details: IL-1β 50 ng/mL, 18 h, N = 4
# Procedure, shortened: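 HEK293 cells co-transfected with an NF-κB-response-element Firefly luciferase reporter (1 μg) and a Renilla reporter (0.1 μg) using Lipofectamine 3000. After 24 h, 15,000 cells/well were incubated with PBS or test compound (5 to 50 µM), with or without IL-1β, for 18 h at 37 °C. Dual-Glo Firefly, then Stop & Glo Renilla, 15 min RT each. Firefly normalised to Renilla and to ligand-treated cells.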
# [3] = i.p. injection, mice; rhodamine fluorescence of tissue sections
# TNFR1 [4] = target: T1, TNFR1; test: TNFR1 FRET biosensor; assay type: cell-based
# Procedure, shortened: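 HEK293 cells transiently transfected (Lipofectamine 3000) with TNFR1ΔCD–GFP donor alone or with TNFR1ΔCD–RFP acceptor; donor-only served as the no-FRET control. Cells plated at 15,000 cells/well in 96-well plates and treated with PBS or test compound (5 to 50 µM) for 24 h. FRET read from fluorescence intensity; EC50 derived from the dose–response of FRET change.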
# HEK293 cells = test: MTT assay; assay type: cell-based, human; details: FKC 5-50 µM, 24 h, absorbance at 560 nm, N = 4
# TNFR1/TNF = test: Co-IP of TNFR1 and TNF; assay type: binding; details: co-IP with His-tagged TNF beads, overnight 4 °C; FKC 50 µM or etanercept
# Procedure, shortened: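 Ni-NTA agarose beads loaded with His-tagged human TNF for 4 h at 4 °C and washed with PBS. […] Samples were analysed by Western blotting, with equal bead-bound TNF and input TNFR1 as pull-down controls.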
compound,measurement,setting,value
"COc1cc(C(=O)NS(=O)(=O)c2ccccc2C)ccc1Cc1cn(C)c2ccc(NC(=O)OC3CCCC3)cc12 [ZAF, zafirlukast]",extent of inhibition of TNFR1 signaling,TNFR1 [1],only exhibited partial inhibition
same,FRET change of the PLAD biosensor,TNFR1 PLAD,reduced FRET in the PLAD biosensor
VQRWLIVWRIRK-NH2 [IDR],inhibition of NF-κB activation (earlier reports),NF-κB activation,inhibit NF-κB activation
TEEEQQLY [compound 2305],inhibition of IL-23 signaling,IL-23 receptor,noncompetitively inhibit IL-23 signaling
"IL-1β: cytokine that binds IL-1 receptor to stimulate NF-κB activation (MedChemExpress, Cat# HY-P7028)",NF-κB activation relative to basal level (IL-1β),[2],10 fold
Rho-FKCRRWQWRMKK-NH2 [rhodamine-conjugated FKC],"localization in liver, kidney, and lung",[3],localization of FKC in all tissues
FKCRRWQWRMKK-NH2 [FKC],EC50,TNFR1 [4],25 µM
same,toxicity in HEK293 cells,HEK293 cells,does not have any toxic effect in HEK293 cells
etanercept,effect on receptor–ligand interaction,TNFR1/TNF,disrupting receptor–ligand interaction
